According to ChEMBL document CHEMBL4007465, “1,4-Substituted Triazoles as Nonsteroidal Anti-Androgens for Prostate Cancer Treatment” (J Med Chem, 2017):
Active and inactive are the calls of the source. No cut-off for these calls is given here.

Experiments:
[1] = target: T1, Androgen receptor (Homo sapiens) (UniProt P10275); assay: Antagonist activity at androgen receptor in human LNCAP cells assessed as reduction in PSA mRNA expression at 10 uM after 24 hrs by RT-qPCR analysis relative to control; format: cell-based
T1 sequence (whole entry): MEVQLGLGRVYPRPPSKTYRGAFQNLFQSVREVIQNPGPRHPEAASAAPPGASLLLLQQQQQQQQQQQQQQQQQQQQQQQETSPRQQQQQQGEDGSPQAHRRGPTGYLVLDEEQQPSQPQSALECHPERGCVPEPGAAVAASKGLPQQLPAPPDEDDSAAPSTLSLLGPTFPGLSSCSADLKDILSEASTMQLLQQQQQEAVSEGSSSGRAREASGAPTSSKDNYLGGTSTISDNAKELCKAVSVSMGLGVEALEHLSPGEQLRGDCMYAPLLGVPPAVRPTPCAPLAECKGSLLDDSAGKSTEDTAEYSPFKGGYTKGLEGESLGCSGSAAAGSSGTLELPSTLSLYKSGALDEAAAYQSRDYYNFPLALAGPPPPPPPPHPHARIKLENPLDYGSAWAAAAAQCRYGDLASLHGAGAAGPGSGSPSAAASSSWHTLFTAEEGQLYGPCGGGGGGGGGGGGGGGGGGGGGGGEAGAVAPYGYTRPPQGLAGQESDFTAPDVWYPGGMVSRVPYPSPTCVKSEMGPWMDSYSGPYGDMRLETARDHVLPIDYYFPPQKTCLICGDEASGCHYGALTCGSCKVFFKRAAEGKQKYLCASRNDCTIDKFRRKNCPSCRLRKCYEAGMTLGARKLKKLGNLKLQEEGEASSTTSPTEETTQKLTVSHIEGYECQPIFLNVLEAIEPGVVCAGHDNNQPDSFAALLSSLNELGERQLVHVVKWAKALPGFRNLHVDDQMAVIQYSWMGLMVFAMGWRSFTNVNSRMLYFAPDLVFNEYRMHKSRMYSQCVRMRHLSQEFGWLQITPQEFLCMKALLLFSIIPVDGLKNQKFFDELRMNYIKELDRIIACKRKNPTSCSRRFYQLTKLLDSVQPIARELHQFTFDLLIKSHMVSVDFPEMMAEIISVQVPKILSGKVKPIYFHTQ
Method in brief: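 LNCaP cells treated 24 h after seeding with 10 μM compound for 24 h at 37 °C. RNA extracted, cDNA made from equal RNA amounts, then SYBR Green RT-qPCR for PSA. Normalised to 18S rRNA, relative levels by comparative Ct method versus untreated cells. Run in triplicate.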

[2] = Antagonist activity at androgen receptor V7 mutant in human CW22Rv1 cells assessed as cell growth inhibition after 72 hrs by SRB assay; format: cell-based
[3] = Antitumor activity against human CW22Rv1 cells xenografted in nude CD1 mouse assessed as tumor volume inhibition at 50 mg/kg administered through oral gavage dosed qd for 5 days a week measured on day 7; format: functional
Method in brief: (§1)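 Male CD-1 nude (nu/nu) mice, 8 weeks old, given 5 × 10^6 CW22Rv1 cells in saline s.c. in the right flank on day 0. Randomized, 5 per group. From day 1, before tumors were palpable, 50 mg/kg by oral gavage at 10 mL/kg in DMSO/Cremophor/PBS (10/5/85), qdx5/wx3w. Vehicle controls. Tumor volume by caliper as a × b²/2. TVI is the maximum value. Body weight loss monitored.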

Mus musculus [4] = assay: Toxicity in nude CD1 mouse xenografted with human CW22Rv1 cells assessed as body weight loss at 50 mg/kg administered through oral gavage dosed qd for 5 days a week for 3 weeks; format: organism-based; conditions: in vivo; method in brief: as §1
Mus musculus [5] = assay: Toxicity in nude CD1 mouse xenografted with human CW22Rv1 cells assessed as mortality at 50 mg/kg administered through oral gavage dosed qd for 5 days a week for 3 weeks; format: organism-based; conditions: in vivo
Method in brief: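 Eight-week-old male CD-1 nude mice, 5 per group, given CW22Rv1 cells (5 × 10^6 in saline) sc in right flank on day 0. From day 1, oral gavage at 50 mg/kg (10 mL/kg) in DMSO/Cremophor/PBS (10/5/85), daily 5 days/week for 3 weeks. Vehicle controls. Toxicity scored as deaths per group, with body weight loss.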

[6] = test system: Homo sapiens [UNDEFINED MUTATION]; assay: Antagonist activity at androgen receptor V7 mutant in human CW22Rv1 cells assessed as cell growth inhibition after 144 hrs by SRB assay; format: cell-based
Method in brief: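 SRB assay on CW22Rv1 cells grown in RPMI 1640 with 10% FBS and 1% glutamine. Cells plated at 1700/well and exposed 24 h after seeding for 144 h to 0.02–20 μM. OD read at 490 nm. GI50 is the concentration giving 50% growth inhibition by the Monks formula relative to time-zero and untreated OD. Octuplicate wells, three independent experiments, mean ± SD.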

[7] = target: T1, Androgen receptor (Homo sapiens); assay: Antagonist activity at androgen receptor in human LNCAP cells assessed as cell death after 144 hrs by SRB assay; format: cell-based
Method in brief: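 LNCaP cells in RPMI with 10% FBS and 1% glutamine, 5000 cells/well, exposed 24 h after seeding for 144 h to 0.02–20 μM. Read by SRB, OD 490 nm. LC50 is the concentration killing 50% of cells, i.e. treated OD below time-zero OD, per the Monks formula. Octuplicate wells, three independent experiments, mean ± SD.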

[8] = target: T1, Androgen receptor (Homo sapiens)
[9] = test system: Homo sapiens [UNDEFINED MUTATION]; assay: Antagonist activity at androgen receptor V7 mutant in human CW22Rv1 cells assessed as cell death after 144 hrs by SRB assay; format: cell-based
Method in brief: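 CW22Rv1 (RPMI 1640, 10% FBS, 1% glutamine) plated at 1700 cells/well; 24 h after seeding, drug exposure 0.02–20 μM for 144 h. Sulforhodamine B read at 490 nm. LC50 = concentration killing 50% of cells, i.e. OD treated below OD at time of drug addition (Monks formula). Octuplicate wells, three independent experiments, mean ± SD.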

Homo sapiens [10] = species on record: Homo sapiens; assay: Potency index, ratio of enzalutamide IC50 to compound IC50 for antagonist activity at AR V7 mutant in human CW22Rv1 cells assessed as cell growth inhibition; format: cell-based
Method in brief: (§2)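 CW22Rv1 growth-inhibition assay: cells exposed 24 h after seeding to 0.5–100 μM for 72 h, then counted with a Coulter counter. IC50 is the concentration causing 50% growth inhibition, taken from dose–response curves. Run in triplicate, three independent experiments, mean ± SD. Ratios divide the reference IC50 by the compound IC50.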

Homo sapiens [11] = species on record: Homo sapiens; assay: Potency index, ratio of (R)-bicalutamide IC50 to compound IC50 for antagonist activity at AR V7 mutant in human CW22Rv1 cells assessed as cell growth inhibition; format: cell-based; method in brief: as §2

Compound	inhibition [1]	other results
N#Cc1ccc(-n2cc(COc3cccc(C(F)(F)F)c3F)nn2)cc1C(F)(F)F	inactive	–
N#Cc1ccc(-n2cc(-c3cccc(Cl)c3F)nn2)cc1C(F)(F)F	inactive	–
N#Cc1ccc(-n2cc(COc3ccc([N+](=O)[O-])cc3C(F)(F)F)nn2)cc1C(F)(F)F	inactive	–
N#Cc1ccc(-n2cc(COc3ccccc3)nn2)cc1C(F)(F)F	> 65%	–
O=[N+]([O-])c1ccc(OCc2cn(-c3cccc(C(F)(F)F)c3)nn2)c(C(F)(F)F)c1	inactive	–
C[C@](O)(CS(=O)(=O)c1ccc(F)cc1)C(=O)Nc1ccc(C#N)c(C(F)(F)F)c1 [(R)-BICALUTAMIDE]	–	IC50 [2]: 31.3 µM
CC(O)c1c(COc2ccc(C#N)cc2)nnn1-c1ccc(C#N)c(C(F)(F)F)c1 (stereo not given)	> 65%	–
CNC(=O)c1ccc(N2C(=S)N(c3ccc(C#N)c(C(F)(F)F)c3)C(=O)C2(C)C)cc1F [ENZALUTAMIDE]	–	%max [3]: 43%; Activity (Mus musculus [4]): 0%; IC50 [2]: 35.8 µM; Activity (Mus musculus [5]): Non-Toxic
N#Cc1ccc(OCc2cn(CC(=O)Nc3ccc(Cl)c(C(F)(F)F)c3)nn2)cc1	inactive	GI50 [6]: 8.25 µM; GI50 [7]: 15.7 µM; %max [3]: 60%; Activity (Mus musculus [4]): 0%; IC50 [2]: 8.14 µM; GI50 [8]: 5.09 µM; LC50 [9]: 23.1 µM; Ratio IC50 (Homo sapiens [10]): 4.4; Ratio IC50 (Homo sapiens [11]): 3.8; Activity (Mus musculus [5]): Non-Toxic
N#Cc1ccc(NC(=O)Cn2cc(COc3ccc(F)cc3)nn2)cc1C(F)(F)F	inactive	–
N#Cc1ccc(-n2cc(COc3ccccc3[N+](=O)[O-])nn2)cc1C(F)(F)F	> 65%	–
N#Cc1ccc(-n2cc(COc3ccc(C(F)(F)F)cc3)nn2)cc1C(F)(F)F	inactive	–
N#Cc1ccc(-n2cc(COc3ccc([N+](=O)[O-])cc3)nn2)cc1C(F)(F)F	> 65%	–
N#Cc1ccc(-n2nnc(COc3ccc([N+](=O)[O-])cc3C(F)(F)F)c2I)cc1C(F)(F)F	inactive	–
N#Cc1ccc(-n2cc(COc3ccc(F)c(C(F)(F)F)c3)nn2)cc1C(F)(F)F	inactive	–
N#Cc1ccc(-n2cc(CSc3ccc(F)cc3)nn2)cc1C(F)(F)F	> 65%	GI50 [8]: 16.8 µM
N#Cc1ccc(-n2cc(-c3cccc(C(F)(F)F)c3F)nn2)cc1C(F)(F)F	inactive	–
N#Cc1ccc(-n2cc(COc3ccc(F)cc3)nn2)cc1C(F)(F)F	> 65%	GI50 [8]: 19.2 µM
N#Cc1ccc(OCc2cn(-c3ccc(C#N)c(C(F)(F)F)c3)nn2)cc1	> 65%	–
N#Cc1ccc(OCc2cn(CC(=O)Nc3ccc(C#N)c(C(F)(F)F)c3)nn2)cc1	70%	GI50 [8]: 6.42 µM
N#Cc1ccc(NC(=O)Cn2cc(CSc3ccc(F)cc3)nn2)cc1C(F)(F)F	inactive	–
N#Cc1ccc(-n2cc(COc3cccc(C(F)(F)F)c3)nn2)cc1C(F)(F)F	inactive	–
N#Cc1ccc(-n2cc(-c3cccc(F)c3F)nn2)cc1C(F)(F)F	38%	–
N#Cc1ccccc1OCc1cn(-c2ccc(C#N)c(C(F)(F)F)c2)nn1	> 65%	–
